UPR CHOP act: activators of apoptotic CHOP UPR arm, primary screen, cell-based, CHO-CHOP luciferase reporter, luminescence, uHTS; UPR activation; percent of tunicamycin response over DMSO baseline; hit rate 0.34% among 330,000; activation, % at 10 µM;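 active = at 10 µM dose, activation of 40% or more, normalized to positive control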;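 note: 100% = tunicamycin at 10 µg/mL and 0% = DMSO alone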
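measured by = luciferase luminescence | assay system = CHO-CHOP cells, stable luciferase reporter of PERK-eIF2a-CHOP signalling | amount = 500 reporter cells seeded per well | timing = 6 h compound exposure at 37 °C after overnight seeding | controls = positive tunicamycin 10 µg/mL, negative DMSO alone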
Jurkat NFkB inh: inhibitors of induced NF-kB luciferase reporter, primary screen, TCR NF-kB activation inhibitor project, cell-based, luminescence, uHTS | Jurkat, PMA/ionomycin-induced NF-kB luciferase reporter | inhibition, % at 4 µM | hit rate 0.53% among 330,000; in the data active = inhibition above about 50%
697 NFkB inh: inhibitors of PMA/ionomycin-induced NF-kB reporter, 697 cells, primary screen, B-cell NF-kB inhibitor project, cell-based, luminescence, uHTS. 697 B-cell NF-kB luciferase reporter, 16 h. inhibition, % at 4 µM. hit rate 0.33% among 330,000; in the data active = inhibition above about 35%
UPR XBP1 act: activators of adaptive XBP1 UPR arm, primary screen, cell-based, CHO-XBP1 luciferase reporter, luminescence, uHTS | IRE1-XBP1 UPR activation; percent of tunicamycin response, DMSO as zero | activation, % at 20 µM | hit rate 0.33% among 330,000;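 active = versus positive control, 20 µM dose yields 30% or more activation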;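 note: 100% = tunicamycin at 10 µg/mL and 0% = DMSO only wells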
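incubation = overnight seeding at 37 °C, 6 h compound treatment at 37 °C | assay system = CHO-XBP1 cells stably carrying IRE1-XBP1-driven luciferase reporter | input = 1000 cells per well | detection = luciferase luminescence | dosing = single point, 20 µM final compound, 1% DMSO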
CHOP inhibitor: inhibitors of CHOP promoter induction, primary screen, cell-based, unfolded protein response, luciferase reporter. CHO-K1 CHOP-promoter luciferase, tunicamycin-induced, 15-18 h. inhibition, % at 10 µM. hit rate 3.8% among 220,000;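 active = compounds that reduced the stress-induced luciferase reporter signal by more than about 70% of percent inhibition, limit read from the data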;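 note: 0% = tunicamycin plus vehicle and 100% = wells without tunicamycin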
* marks the source's active call; other numbers are inactive results; / = no result shown. Many of the other results were omitted from the sample, so hits are more common in it than they were.

SMILES | UPR CHOP act | Jurkat NFkB inh | 697 NFkB inh | UPR XBP1 act | CHOP inhibitor
O=S(=O)(NC1CCCC1)c1ccc(S(=O)(=O)N2CCc3ccccc32)cc1 | 3 | 25 | 1 | -4 | 86*
CC(C)CC(=O)Nc1nnc(-c2ccco2)s1 | 7 | -32 | -25 | 3 | 84*
COC(=O)c1nn(-c2ccc3c(c2)OCO3)cc1O | 2 | -35 | 6 | 2 | 2
CCOc1ccc2nc(NCCNC(=O)C(C)C)c(C)cc2c1 | 2 | -9 | -12 | 0 | 71*
CCCCNc1nc(Cl)nc(Nc2ccc(C)cc2)n1 | 5 | 19 | -6 | 4 | /
CC(C)c1nc(SCC(=O)Nc2cccc3ccccc23)n[nH]1 | 1 | 1 | -6 | 0 | /
N#Cc1nc(Cc2cccc3ccccc23)oc1N1CCCCC1 | -1 | -11 | -23 | 4 | 76*
CCc1nc(NCC2CCCO2)c(C#N)c2c1COC(C)(C)C2 (centres undefined) | -1 | 10 | 7 | -2 | 26
O=C(COc1ccccc1-c1ccccc1)N/N=C/c1ccccn1 | -1 | 17 | -8 | 3 | 77*
CCc1noc(C)c1C(=O)OCC(=O)Nc1nc(-c2ccc(F)c(F)c2)cs1 | 1 | 1 | 4 | 2 | /
CC(C)(C)c1cc(Cl)c(O)c(NC(=S)NC(=O)c2cccnc2)c1 | 4 | 4 | 16 | 6 | 73*
O=[N+]([O-])c1ccc(-c2nn(-c3ccccc3)cc2/C=N/n2c(-c3ccncc3)n[nH]c2=S)cc1 | 3 | -13 | 0 | 1 | 94*
CCOc1ccc(NC(=O)CCNC(=O)Cn2ccc3ccccc3c2=O)cc1 | 2 | 10 | 6 | 2 | /
O=C(CCS(=O)(=O)c1ccc(Br)s1)Nc1ccccc1Br | 2 | -3 | -3 | 5 | 25
COc1ccc(C(=O)c2ccc(Br)cc2)cc1 | 4 | -36 | -14 | 0 | 76*
CCc1cccc(NC(=O)CCS(=O)(=O)c2cccc3nonc23)c1 | -1 | -10 | -17 | 0 | 83*
Cn1ncc(Cl)c1C(=O)Nc1cccc(Cl)c1 | -1 | -12 | 1 | 0 | 1
CC(C)c1ccc(NS(=O)(=O)c2ccc(-n3cccn3)cc2)cc1 | 1 | 5 | -18 | 0 | /
CSc1cccc(NC(=O)c2[nH]c(C)c(C(C)=O)c2C)c1 | 9 | -57 | -40 | 2 | /
Cn1c(CCN2CCN(c3ccccn3)CC2)nc2cc(NS(=O)(=O)c3ccccc3)ccc21 | 1 | -10 | -30 | -2 | /
Cc1cnc(C(=O)OCC(=O)c2ccc(Cl)cc2)cn1 | 1 | 6 | 20 | -7 | /
O=S1(=O)c2ccccc2N=NN1Cc1cc(Cl)cc(Cl)c1 | 0 | 4 | -2 | -3 | 92*
Cc1nc([N+](=O)[O-])c(Sc2nc3ccccc3[nH]2)n1Cc1ccccc1 | 5 | 13 | -17 | -4 | -7
COc1ccc(Nc2nc3ccccc3c(=O)s2)c(OC)c1 | -1 | 2 | 2 | -2 | 60
OC(CNCc1ccc(Cl)cc1)(c1ccccc1)c1ccc(F)cc1 (centres undefined) | -2 | -3 | 3 | -1 | 75*
SMILES | UPR CHOP act | Jurkat NFkB inh | 697 NFkB inh | UPR XBP1 act | CHOP inhibitor
O=C(O)C1=CCNCC1 | 0 | 5 | 8 | -4 | -23
Cc1ccc(C)c(NC(=O)CN(C)C(=O)Cn2c(=O)oc3ccccc32)c1 | 2 | 8 | 16 | -3 | /
Cc1nc(N2CCN(C)CC2)c2sc(=S)n(C)c2n1 | -1 | 7 | 8 | 2 | 74*
C=CCNC(=S)N/N=C/c1ccc(OCc2ccccc2Cl)cc1 | 0 | 2 | 23 | -4 | 92*
O=C(O)CCc1[nH]c2ccccc2c1Sc1ccccc1 | 3 | -1 | 11 | 0 | /
COc1cc(/C=N/NC(=O)COc2c(C)cc([N+](=O)[O-])cc2C)ccc1OC(=O)c1ccccc1Br | 2 | -6 | -10 | 5 | 76*
O=C(c1ccc(N2CCCC2=O)cc1)N1CCN(c2cccc(C(F)(F)F)c2)CC1 | 1 | 8 | -11 | -2 | /
CC(C)CN(C(=O)c1ccc([N+](=O)[O-])s1)c1c(N)n(Cc2ccccc2)c(=O)[nH]c1=O | 1 | 3 | 8 | -2 | /
Cc1cccc(C)c1OCC(O)CN(Cc1ccccc1O)C1CCCCC1 (centres undefined) | 0 | -5 | 2 | -4 | 85*
CN(C)c1nc(N)nc(CSc2nc3cc(Cl)ccc3o2)n1 | 7 | -25 | -130 | 8 | 77*
CC1(C)Cc2c(ccc3ccccc23)/C(=C/C#N)N1 | -2 | -9 | 4 | 3 | 71*
O=Nc1c(O)n(Cc2cccc(Cl)c2)c2ccccc12 | 0 | 5 | -15 | 2 | 73*
OC(COc1cccc2ccccc12)CN1CCN(c2ccccc2Cl)CC1 (centres undefined) | / | / | / | / | 76*
Cc1ccc(NC(=O)/C=C/c2cccc(C(F)(F)F)c2)cc1 | 7 | 2 | -8 | 0 | 35
Cc1cccc(C)c1NC(=O)COC(=O)c1ccc(N2CCCC2)c([N+](=O)[O-])c1 | 1 | 15 | -2 | -2 | 80*
CC(C)CC(NC(=O)C(CC(C)C)NC(=O)C(Cc1ccc(OCc2ccccc2)cc1)NC(=O)OC(C)(C)C)C(N)=O (centres undefined) | 0 | 6 | 11 | -2 | 94*
COc1cc2c(cc1OC)C(c1ccccc1Cl)N(C)CC2 (centres undefined) | 0 | 2 | -10 | 2 | /
CC(C)(C)OC(=O)N[C@H](C(=O)OC(C)(C)C)c1ccccc1 | 1 | 4 | 12 | -4 | /
Cc1cccc(OCC(=O)NCC(=O)N/N=C/c2cc(Br)cc(Br)c2O)c1 | -1 | 3 | -11 | -1 | /
CCOc1cc(C(=O)O/N=C(\N)c2ccc([N+](=O)[O-])cc2)cc(OCC)c1OCC | 5 | 2 | 7 | 2 | 79*
Cc1ccc(S(=O)(=O)N(C)Cc2nc(-c3ccc(Br)cc3)no2)cc1 | -1 | 7 | 7 | 0 | 83*
CCOc1ccc2[nH]c(=O)c(CN(Cc3cccs3)Cc3nnnn3C(C)(C)C)cc2c1 | 0 | 11 | -11 | -1 | 96*
CCCCCCCC(=O)N/N=C(\C)c1ccc(N)cc1 | -1 | 6 | 6 | -5 | 0

Screens (PubChem BioAssay)
